# Assay results as given in ChEMBL document CHEMBL1123812, “Pyrroloisoquinoline antidepressants. 2. In-depth exploration of structure-activity relationships” (J Med Chem, 1987).
# The source made the active and inactive calls.
# Tests used:
# [1] = test system: Rattus norvegicus; assay: Ability to inhibit the uptake of tritiated serotonin(5-HT) 0.1 mg/kg concentration; assay type: functional
# [2] = species on record: Mus musculus; assay: Antagonism of tetrabenazine (TBZ)-induced depression in mice measured for ptosis; assay type: functional; conditions: Mus musculus; read-out: ED50
# Outline: (§1)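 Nonfasted male Swiss Webster mice, 18–24 g, ten per dose level and in saline controls. Test compound given ip 30 min before tetrabenazine 32 mg/kg ip; dose expressed as free base. Motor activity and ptosis scored. Control response ≤90% corrected by Abbott's formula.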
# [3] = species on record: Mus musculus; assay: Antagonism of tetrabenazine (TBZ)-induced depression measured in mice by motor activity; assay type: functional; conditions: Mus musculus; read-out: ED50; outline: as §1
# [4] = species on record: Mus musculus; assay: Gross behavioral effects ascertained in mice; W indicates weak stimulant or depressant activity of little significance.; assay type: functional, organism-based
# Outline: (§2)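 Male Swiss Webster mice, 18–24 g, three per dose, given ip doses of 1, 3, 10, 30, 100 and 300 mg/kg. Observed for gross behavior and held for 4 days. Scored as weak (W), stimulant (S), depressant (D) or convulsant (C).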
# [5] = test system: Rattus norvegicus; assay: Ability to inhibit the uptake of tritiated norepinephrine (NE) 0.1 mg/kg concentration; assay type: functional
# [6] = species on record: Rattus norvegicus; assay: Ability to inhibit the uptake of tritiated dopamine (DA) 1 uM concentration; assay type: functional
# Outline: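 Rat brain synaptosomal [3H]dopamine uptake: striatal P2 fraction, test compound at 1.00 μM. Preincubated at 37 °C, then 50–300 nM [3H]DA for 3 min. Blanks on ice. Filtration and scintillation counting; percent inhibition of control uptake.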
# [7] = test system: Mus musculus; assay: (§3) Ability to antagonise intraperitoneal dose; inactive (<10% antagonism) at 30 mgjkg is represented as I-30.; assay type: functional, organism-based; outline: as §1
# [8] = test system: Mus musculus; assay: Ability to antagonise intraperitoneal administration; inactive (<10% antagonism) at 30 mgjkg is represented as I-30.; assay type: functional, organism-based; outline: as §1
# [9] = target: Sodium-dependent serotonin transporter (Rattus norvegicus) (UniProt P31652); assay: Ability to inhibit the uptake of [3H]- serotonin(5-HT) 0.1 uM concentration at rat brain synaptosomes; assay type: functional, subcellular
# Sodium-dependent serotonin transporter (Rattus norvegicus), sequence (P31652 whole entry): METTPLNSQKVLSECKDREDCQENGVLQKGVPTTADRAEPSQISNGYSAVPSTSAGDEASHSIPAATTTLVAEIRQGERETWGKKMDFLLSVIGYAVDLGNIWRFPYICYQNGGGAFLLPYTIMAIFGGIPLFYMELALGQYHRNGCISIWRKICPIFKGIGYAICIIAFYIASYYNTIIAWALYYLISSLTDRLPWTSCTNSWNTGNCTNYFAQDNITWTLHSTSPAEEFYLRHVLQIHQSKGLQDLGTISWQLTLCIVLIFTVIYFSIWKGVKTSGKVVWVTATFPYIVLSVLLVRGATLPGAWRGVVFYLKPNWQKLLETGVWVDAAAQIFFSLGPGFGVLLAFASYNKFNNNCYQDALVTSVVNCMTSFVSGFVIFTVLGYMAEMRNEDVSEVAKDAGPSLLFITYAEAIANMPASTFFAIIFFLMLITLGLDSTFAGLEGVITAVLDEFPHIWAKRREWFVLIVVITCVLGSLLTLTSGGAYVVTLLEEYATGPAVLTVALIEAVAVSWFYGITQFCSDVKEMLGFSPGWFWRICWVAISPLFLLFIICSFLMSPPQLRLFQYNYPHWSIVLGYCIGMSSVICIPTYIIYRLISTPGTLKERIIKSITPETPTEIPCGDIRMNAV
# Outline: (§4)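 Male Wistar rat brain synaptosomes (P2 fraction): hypothalamus for NE, striatum for DA, cerebral cortex for 5-HT. Buffer is Tris- or HEPES-buffered salt medium with glucose, ascorbate and nialamide, pH 7.4 at 37 °C. Preincubated 10 min at 37 °C with compound. Uptake started with [3H]NE 100–300 nM, [3H]DA 50–300 nM or [3H]5-HT 100–200 nM, incubated 3 min (DA) or 6–10 min (NE, 5-HT). Blanks held on ice. Filtered, counted by scintillation.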
# [10] = target: Norepinephrine transporter (Rattus norvegicus) (UniProt Q9WTR4); assay: Ability to inhibit the uptake of [3H]norepinephrine (NE) 0.1 uM concentration at rat brain synaptosomes; assay type: functional, subcellular; outline: as §4
# Norepinephrine transporter (Rattus norvegicus), sequence (Q9WTR4 as listed by the source): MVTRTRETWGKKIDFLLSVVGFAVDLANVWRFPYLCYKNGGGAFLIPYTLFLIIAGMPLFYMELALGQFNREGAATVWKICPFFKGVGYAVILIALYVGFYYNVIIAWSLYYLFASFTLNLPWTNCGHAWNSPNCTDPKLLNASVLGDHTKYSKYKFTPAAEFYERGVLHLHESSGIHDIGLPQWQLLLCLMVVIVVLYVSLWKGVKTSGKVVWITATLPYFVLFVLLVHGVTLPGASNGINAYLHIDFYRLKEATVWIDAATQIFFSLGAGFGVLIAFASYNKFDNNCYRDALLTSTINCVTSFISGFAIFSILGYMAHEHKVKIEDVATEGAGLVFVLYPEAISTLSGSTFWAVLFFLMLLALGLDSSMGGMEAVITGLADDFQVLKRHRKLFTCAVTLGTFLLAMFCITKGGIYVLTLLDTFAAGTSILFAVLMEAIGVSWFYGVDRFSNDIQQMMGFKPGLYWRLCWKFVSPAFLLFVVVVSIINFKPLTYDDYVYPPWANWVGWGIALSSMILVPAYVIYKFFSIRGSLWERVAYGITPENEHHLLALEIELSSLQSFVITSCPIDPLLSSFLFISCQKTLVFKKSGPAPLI
# [11] = target: Adrenergic receptor alpha-1 (Rattus norvegicus) (UniProt P15823+P23944+P43140); assay: Binding affinity towards alpha-1 adrenergic receptor at 1.0 uM concentration; assay type: protein assay
# Outline: (§5)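 Rat brain crude synaptic membranes in 20 mM NaHEPES pH 7.5. Ligands: α1 cortex […] 0.4 nM, nonspecific with (-)-NE 100 μM, 30 min at 25 °C. […] D2 striatum [3H]spiperone 0.05 nM with (+)-butaclamol 1 μM, 45 min at 37 °C. S1 cortex [3H]5-HT 1 nM plus glutathione and MgCl2, with 5-HT 10 μM, 20 min at 37 °C. […] Samples filtered on GF/B and counted.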
# [12] = target: T1, Serotonin 2 (5-HT2) receptor (Rattus norvegicus) (UniProt P30994+P08909+P14842); assay: Binding affinity towards 5-hydroxytryptamine 2 receptor; assay type: protein assay; conditions: concentration not given here; outline: as §5
# T1 sequence (P08909 whole entry, looked up): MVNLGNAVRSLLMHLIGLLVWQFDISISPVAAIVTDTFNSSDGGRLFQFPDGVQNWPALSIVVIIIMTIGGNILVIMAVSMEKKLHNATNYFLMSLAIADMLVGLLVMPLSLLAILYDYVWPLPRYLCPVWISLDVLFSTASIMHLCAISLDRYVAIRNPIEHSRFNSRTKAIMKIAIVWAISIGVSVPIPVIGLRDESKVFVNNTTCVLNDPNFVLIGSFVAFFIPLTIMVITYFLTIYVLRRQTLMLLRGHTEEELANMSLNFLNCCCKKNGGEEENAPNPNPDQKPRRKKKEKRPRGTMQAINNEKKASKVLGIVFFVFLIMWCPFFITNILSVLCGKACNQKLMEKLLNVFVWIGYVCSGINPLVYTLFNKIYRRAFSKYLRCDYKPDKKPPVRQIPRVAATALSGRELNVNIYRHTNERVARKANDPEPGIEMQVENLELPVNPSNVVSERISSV
# T1 sequence (P14842 whole entry, looked up): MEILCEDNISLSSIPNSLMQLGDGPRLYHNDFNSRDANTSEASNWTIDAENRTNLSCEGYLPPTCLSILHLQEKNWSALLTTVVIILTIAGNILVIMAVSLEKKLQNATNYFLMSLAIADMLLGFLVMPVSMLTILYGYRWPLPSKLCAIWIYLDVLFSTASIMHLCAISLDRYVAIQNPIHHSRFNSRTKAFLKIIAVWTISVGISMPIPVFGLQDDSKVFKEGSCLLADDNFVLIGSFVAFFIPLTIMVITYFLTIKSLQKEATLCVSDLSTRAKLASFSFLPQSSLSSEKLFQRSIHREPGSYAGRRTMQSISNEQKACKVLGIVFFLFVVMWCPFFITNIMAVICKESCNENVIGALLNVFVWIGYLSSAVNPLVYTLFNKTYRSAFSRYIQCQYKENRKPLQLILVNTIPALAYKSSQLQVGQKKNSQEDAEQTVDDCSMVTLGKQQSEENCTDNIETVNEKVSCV
# T1 sequence (P30994 whole entry, looked up): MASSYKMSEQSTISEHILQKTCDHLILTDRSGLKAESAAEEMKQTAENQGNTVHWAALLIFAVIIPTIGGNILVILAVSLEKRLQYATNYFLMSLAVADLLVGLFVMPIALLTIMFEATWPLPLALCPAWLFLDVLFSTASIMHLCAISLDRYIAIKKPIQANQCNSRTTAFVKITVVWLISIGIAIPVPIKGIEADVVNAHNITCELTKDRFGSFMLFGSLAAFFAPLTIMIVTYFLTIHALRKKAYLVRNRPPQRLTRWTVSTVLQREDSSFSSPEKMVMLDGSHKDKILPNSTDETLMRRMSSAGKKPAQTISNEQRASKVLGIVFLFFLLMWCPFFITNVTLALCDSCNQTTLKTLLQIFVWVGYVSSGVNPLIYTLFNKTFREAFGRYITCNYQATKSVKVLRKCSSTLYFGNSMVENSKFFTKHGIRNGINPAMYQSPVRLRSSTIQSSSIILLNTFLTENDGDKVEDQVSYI
# [13] = test system: Mus musculus; assay: Ability to antagonise intraperitoneal dose; inactive (<10% antagonism) at 30 mg/kg is represented as I-30.; assay type: functional, organism-based; parameters: dose 30 mg/kg; outline: as §1
# [14] = target: Norepinephrine transporter (Rattus norvegicus, UniProt Q9WTR4); assay: Inhibition of uptake of tritiated norepinephrine (NE) in rat synaptosomes; assay type: subcellular, Brain
# Norepinephrine transporter, sequence (Q9WTR4 whole entry): as the sequence (Q9WTR4 as listed by the source) above
# [15] = species on record: Rattus norvegicus; assay: Ability to inhibit the uptake of tritiated dopamine (DA); assay type: functional; outline: as §4
# [16] = target: D(2) dopamine receptor (Rattus norvegicus) (UniProt P61169); assay: Binding affinity towards dopamine receptor D2 at 1.0 uM concentration; outline: as §5
# D(2) dopamine receptor (Rattus norvegicus), sequence (P61169 whole entry): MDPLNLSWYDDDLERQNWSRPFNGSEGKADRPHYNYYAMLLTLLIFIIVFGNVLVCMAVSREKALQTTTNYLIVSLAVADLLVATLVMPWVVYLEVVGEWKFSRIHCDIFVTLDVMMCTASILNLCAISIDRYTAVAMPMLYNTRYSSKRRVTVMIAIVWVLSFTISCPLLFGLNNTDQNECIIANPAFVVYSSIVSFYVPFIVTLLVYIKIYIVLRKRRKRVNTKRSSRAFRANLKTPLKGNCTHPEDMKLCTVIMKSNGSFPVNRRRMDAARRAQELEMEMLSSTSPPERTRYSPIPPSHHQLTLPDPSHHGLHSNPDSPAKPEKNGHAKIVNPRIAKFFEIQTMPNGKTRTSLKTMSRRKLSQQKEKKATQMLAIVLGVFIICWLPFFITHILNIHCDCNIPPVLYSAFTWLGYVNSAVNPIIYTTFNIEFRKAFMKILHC
# [17] = target: Serotonin 1 (5-HT1) receptor (Rattus norvegicus) (UniProt P28564+P30940+P19327+P28565); assay: Binding affinity towards serotonin S1 receptor at 1.0 uM; assay type: protein assay; outline: as §5
# [18] = target: D(1A) dopamine receptor (Rattus norvegicus) (UniProt P18901); assay: Binding affinity towards Dopamine receptor D1 at 1.0 uM concentration; outline: as §5
# D(1A) dopamine receptor (Rattus norvegicus), sequence (P18901 whole entry): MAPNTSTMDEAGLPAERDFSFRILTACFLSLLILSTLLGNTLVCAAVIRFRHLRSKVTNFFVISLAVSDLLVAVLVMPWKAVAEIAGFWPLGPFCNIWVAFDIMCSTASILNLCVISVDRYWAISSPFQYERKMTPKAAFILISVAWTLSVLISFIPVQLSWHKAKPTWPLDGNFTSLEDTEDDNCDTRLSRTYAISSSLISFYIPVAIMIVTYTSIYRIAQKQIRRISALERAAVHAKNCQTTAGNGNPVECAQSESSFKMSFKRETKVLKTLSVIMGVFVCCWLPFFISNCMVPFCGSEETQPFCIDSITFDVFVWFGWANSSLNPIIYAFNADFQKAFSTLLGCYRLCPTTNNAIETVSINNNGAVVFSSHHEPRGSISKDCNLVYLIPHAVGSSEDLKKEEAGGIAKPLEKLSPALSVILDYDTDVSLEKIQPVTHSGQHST
# [19] = target: Muscarinic acetylcholine receptor (Rattus norvegicus) (UniProt P08482+P08483+P08485+P08911+P10980); assay: Binding affinity towards Muscarinic acetylcholine receptor at 10 uM concentration; assay type: protein assay
# [20] = species on record: Mus musculus; assay: Gross behavioral effects ascertained in mice; S indicates significant stimulant properties.; assay type: functional, organism-based; outline: as §2
# [21] = test system: Mus musculus; assay: Ability to antagonise intraperitoneal administration; weakly active (>=10% and <=30% antagonism) at 30 mg/kg is represented as >30; assay type: functional; conditions: ip; outline: as §1
# [22] = species on record: Mus musculus; assay: Gross behavioral effects ascertained in mice; assay type: functional, organism-based; outline: as §2
# [23] = species on record: Rattus norvegicus; assay: Ability to inhibit the uptake of tritiated norepinephrine (NE) at 0.1 uM concentration; assay type: functional; outline: as §4
# [24] = target: Sodium-dependent serotonin transporter (Rattus norvegicus) (UniProt P31652); assay: Inhibition of tritiated serotonin(5-HT) uptake at 0.1 uM concentration; assay type: functional; outline: as §4
# [25] = target: Sodium-dependent dopamine transporter (Rattus norvegicus, UniProt P23977); assay: Inhibition of the uptake of tritiated dopamine (DA) in rat synaptosomes; assay type: subcellular, Brain
# Sodium-dependent dopamine transporter, sequence (P23977 whole entry): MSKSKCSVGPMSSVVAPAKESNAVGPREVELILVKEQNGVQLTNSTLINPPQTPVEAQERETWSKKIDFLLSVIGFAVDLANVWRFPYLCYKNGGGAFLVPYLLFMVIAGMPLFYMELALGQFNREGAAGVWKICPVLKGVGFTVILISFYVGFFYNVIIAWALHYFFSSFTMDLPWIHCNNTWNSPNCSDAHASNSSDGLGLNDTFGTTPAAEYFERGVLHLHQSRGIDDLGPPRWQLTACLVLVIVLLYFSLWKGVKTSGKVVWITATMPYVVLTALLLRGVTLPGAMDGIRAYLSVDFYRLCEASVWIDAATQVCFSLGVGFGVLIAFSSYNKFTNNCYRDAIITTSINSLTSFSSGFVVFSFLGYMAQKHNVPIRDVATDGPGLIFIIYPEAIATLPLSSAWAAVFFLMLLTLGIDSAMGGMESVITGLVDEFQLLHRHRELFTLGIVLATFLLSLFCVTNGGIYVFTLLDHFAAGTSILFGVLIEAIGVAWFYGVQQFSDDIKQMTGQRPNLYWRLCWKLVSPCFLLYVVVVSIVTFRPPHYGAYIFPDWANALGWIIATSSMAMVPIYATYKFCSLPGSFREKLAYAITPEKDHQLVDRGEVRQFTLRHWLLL
# [26] = test system: Mus musculus; assay: Ability to antagonise intraperitoneal 30 mg/kg dose; inactive (<10% antagonism) at 30 mgjkg is represented as I-30.; assay type: functional, organism-based; parameters: dose 30 mg/kg; outline: as §1
# [27] = species on record: Mus musculus; assay: Gross behavioral effects ascertained in mice; C indicates overt convulsant; assay type: functional, organism-based; outline: as §2
# [28] = species on record: Rattus norvegicus; assay: Ability to inhibit the uptake of tritiated serotonin (5-HT) at 0.1 uM concentration in rat synaptosomes; assay type: functional; conditions: Brain; outline: as §4
# [29] = species on record: Rattus norvegicus; assay: Ability to inhibit the uptake of tritiated norepinephrine (NE) 0.1 uM concentration; assay type: functional; outline: as §4
# [30] = target: Sodium-dependent dopamine transporter (Rattus norvegicus) (UniProt P23977); assay: Ability to inhibit the uptake of [3H]dopamine (DA) 0.1 uM concentration at rat brain synaptosomes; assay type: functional, subcellular; outline: as §4
# Sodium-dependent dopamine transporter (Rattus norvegicus), sequence (P23977 whole entry): as above
# [31] = test system: Mus musculus; assay: as §3; assay type: functional, organism-based; remark: listed apart in the source
# Outline: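 Swiss Webster male albino mice, nonfasted, 18–24 g, 10 per dose and in saline control. Compound given ip 30 min before TBZ 32 mg/kg ip. Motor activity and ptosis scored. Response corrected by Abbott's formula when control response was 90% or less. Doses expressed as free base.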
# [32] = species on record: Mus musculus; assay: Gross behavioral effects ascertained in mice; D indicates significant depressant properties.; assay type: functional, organism-based
# Outline: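 Male Swiss Webster albino mice, 18–24 g, three per dose, given ip 1, 3, 10, 30, 100 and 300 mg/kg. Gross behaviour observed and held 4 days. Estimated LD50 range from lethality count on day 4. Scored as weak stimulant/depressant, significant stimulant, significant depressant or overt convulsant.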
# [33] = test system: Rattus norvegicus; assay: Ability to inhibit the uptake of tritiated serotonin(5-HT) at 0.1 mg/kg concentration; assay type: functional
# [34] = test system: Mus musculus; assay: as §3; assay type: functional, organism-based; outline: as §1; remark: listed apart in the source
# [35] = target: Sodium-dependent dopamine transporter (Rattus norvegicus) (UniProt P23977); assay: Inhibition of tritiated dopamine (DA) uptake at 0.1 uM concentration; assay type: functional; outline: as §4
# [36] = target: T1, Serotonin 2 (5-HT2) receptor (Rattus norvegicus); assay: Binding affinity towards 5-hydroxytryptamine 2 receptor at 1.0 uM concentration; assay type: protein assay; outline: as §5
smiles,measurement,setting,value
Br.Cn1ccc2c1[C@H](c1ccccc1)CN1CCC[C@@H]21,inhibition in vivo at 0.1 mg/kg,[1],6%
same,ED50,[2],> 30 mg/kg
same,ED50,[3],> 30 mg/kg
same,behavior,[4],Weak
same,inhibition in vivo at 0.1 mg/kg,[5],8%
c1ccc2c(c1)[C@H](C1CCCCC1)CN1CCC[C@@H]21,Inhibition,[6],31%
same,ED50,[7],inactive
same,ED50,[8],inactive
same,behavior,[4],Weak
same,inhibition,[9],0%
same,inhibition,[10],0%
FC(F)(F)c1cccc([C@@H]2CN3CCC[C@@H]3c3ccccc32)c1 (stereo in doubt; (+)-37b),behavior,[4],Partial stimulant
same,inhibition,[11],48%
same,inhibition,[12],44%
C[C@@]12CCCCN1C[C@H](c1ccccc1)c1ccccc12,ED50,[13],inactive
same,Ki,[14],10.5 nM
same,Ki,[15],36.4 nM
same,ED50,[7],inactive
same,behavior,[4],Weak
same,inhibition,[9],15%
FC(F)(F)c1cccc([C@@H]2CN3CCC[C@@H]3c3ccccc32)c1 (stereo in doubt; (-)-37b),inhibition,[16],9%
same,inhibition,[17],58%
same,inhibition,[12],45%
c1ccc([C@@H]2CN3CCC[C@H]3c3ccccc32)cc1 [listing 1 of 2 here],Ki,[15],~100 nM
c1ccc([C@@H]2CN3CCC[C@@H]3c3ccccc32)cc1 (stereo in doubt; 7b),inhibition,[18],35%
same,inhibition,[19],0%
same,behavior,[20],Stimulant
Br.CS(=O)(=O)c1ccc([C@@H]2CN3CCC[C@@H]3c3ccccc32)cc1,ED50,[13],inactive
same,ED50 at 30 mg/kg,[21],> 30 mg/kg
same,behavior,[22],inactive
COc1ccc([C@@H]2CN3CCCC3c3cc(OC)c(OC)cc32)cc1OC (stereo partly drawn),ED50,[13],inactive
same,Inhibition,[23],18%
same,inhibition,[24],10%
same,Ki,[25],355 nM
same,ED50,[26],inactive
same,behavior,[27],Overt convulsant
c1ccc([C@@H]2CN3CCC[C@H]3c3ccccc32)cc1 [listing 2 of 2 here],ED50,[13],inactive
same,ED50,[7],inactive
same,behavior,[4],Weak
same,inhibition,[28],1%
same,inhibition,[9],-10%
same,inhibition,[10],21%
same,behavior,[27],Overt convulsant
FC(F)(F)c1cccc([C@@H]2CN3CCC[C@H]3c3cccc(Cl)c32)c1,Ki,[29],~100 nM
same,inhibition,[9],22%
same,inhibition,[30],4%
c1ccc([C@@H]2CN3CCC[C@H]3c3[nH]c4ccccc4c32)cc1,ED50,[13],inactive
same,inhibition in vivo at 0.1 mg/kg,[1],-21%
same,ED50,[31],inactive
same,inhibition in vivo at 0.1 mg/kg,[5],7%
same,behavior,[32],Significant depressant
c1ccc([C@@H]2CN3CCC[C@H]3Cc3ccccc32)cc1,inhibition in vivo at 0.1 mg/kg,[33],6%
C[C@@]12CCCCN1C[C@@H](c1ccccc1)c1ccccc12,ED50,[7],inactive
same,Ki,[29],2 nM
same,ED50,[34],inactive
same,Ki,[25],> 1000 nM
same,inhibition,[9],4%
same,behavior,[27],Overt convulsant
Br.COc1cc([C@@H]2CN3CCC[C@H]3c3ccccc32)cc(OC)c1OC,ED50,[13],inactive
same,Inhibition,[23],9%
same,inhibition,[24],12%
same,behavior,[4],Partial stimulant
same,inhibition,[11],90%
same,ED50,[26],inactive
same,inhibition,[35],0%
same,inhibition,[36],88%
Br.c1ccc([C@H]2CN3CCC[C@H]3Cc3ccccc32)cc1,ED50,[3],> 3 mg/kg
same,inhibition in vivo at 0.1 mg/kg,[33],9%
c1ccc(CCN2CCCC2c2ccccc2)cc1 (stereo not drawn),inhibition in vivo at 0.1 mg/kg,[1],4%
same,ED50,[2],~10 mg/kg
same,ED50,[3],~10 mg/kg
same,behavior,[4],Weak
same,inhibition in vivo at 0.1 mg/kg,[5],38%
